According to ChEMBL document CHEMBL3526066, “In vitro metabolism of 17-(dimethylaminoethylamino)-17-demethoxygeldanamycin in human liver microsomes” (Drug Metab Dispos, 2011):

Experiments:
Liver microsome [1] = assay: Retention time in human liver microsomes treated with 10 uM […] after 2 hrs by liquid chromatography-tandem mass spectrometry; assay type: ADME
Summary of the method: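 17-DMAG (10 µM initial) was incubated with HLMs (1 mg/ml) in 0.1 M phosphate buffer with 3.3 mM MgCl2 and 1 mM β-NADPH at 37°C for 2 h alongside negative controls, then quenched with ice-cold acetonitrile. Samples were run on a C18 column with a 0.1% formic acid/ammonium formate–acetonitrile gradient (10–90% B in 10 min) using MS full scan, MRM, EPI and MS3 scans.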

Liver microsome [2] = assay: Drug level in human liver microsomes treated with 1 uM 17-DMAG by liquid chromatography-tandem mass spectrometry in presence of 10 uM alpha-naphthoflavone CYP1A2 inhibitor; assay type: ADME
Summary of the method: (§1)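 Pooled HLMs in 0.1 M phosphate buffer pH 7.4 with 1 mM β-NADPH, 3.3 mM MgCl2 and the selective inhibitor were preincubated 3 min at 37°C in a shaking water bath. 17-DMAG (1 µM final) was then added and incubated 20 min at 37°C, with parallel no-inhibitor controls. M1, M2, M3, M4 and M6 were quantified by LC-MS/MS MRM. Inhibition was taken as the ratio of metabolite formed with versus without inhibitor.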

Liver microsome [3] = assay: Drug level in human liver microsomes treated with 1 uM 17-DMAG by liquid chromatography-tandem mass spectrometry in presence of 1 uM tranylcypromine CYP2A6 inhibitor; assay type: ADME; summary of the method: as §1
Liver microsome [4] = assay: Drug level in human liver microsomes treated with 1 uM 17-DMAG by liquid chromatography-tandem mass spectrometry in presence of 1 uM quercetin CYP2C8 inhibitor; assay type: ADME; summary of the method: as §1
Liver microsome [5] = assay: Drug level in human liver microsomes treated with 1 uM 17-DMAGby liquid chromatography-tandem mass spectrometry in presence of 1 uM sulfaphenazole CYP2C9 inhibitor; assay type: ADME; summary of the method: as §1
Liver microsome [6] = assay: Drug level in human liver microsomes treated with 1 uM 17-DMAG by liquid chromatography-tandem mass spectrometry in presence of 10 uM ticlopidine CYP2B6 inhibitor; assay type: ADME; summary of the method: as §1
Liver microsome [7] = assay: Drug level in human liver microsomes treated with 1 uM 17-DMAG by liquid chromatography-tandem mass spectrometry in presence of 1 uM quinidine CYP2D6 inhibitor; assay type: ADME; summary of the method: as §1
Liver microsome [8] = assay: Drug level in human liver microsomes treated with 1 uM 17-DMAG by liquid chromatography-tandem mass spectrometry in presence of 10 uM diethyldithiocarbamate CYP2E1 inhibitor; assay type: ADME; summary of the method: as §1
Cytochrome P450 3A4 = Cytochrome P450 3A4 (Homo sapiens, UniProt P08684); assay: Drug level assessed as human recombinant CYP3A4-mediated oxidative metabolism treated with 1 uM 17-DMAG after 30 mins by liquid chromatography-tandem mass spectrometry; assay type: ADME; details: recombinant enzyme, 0.5 h
Summary of the method: (§2)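 Recombinant human P450 (E. coli-expressed, coexpressed with cytochrome b5), 20 pmol per 200 µl incubation with 0.2 mg reduced β-NADPH and 3.3 mM MgCl2 in 0.1 M phosphate buffer pH 7.4. Preincubated at 37°C in a shaking water bath, then 1 µM 17-DMAG added. E. coli control microsomes lacking P450 cDNA served as negative control. Metabolite (M1–M4, M6) formation rates were read by LC-MS/MS MRM and expressed as percent of the CYP3A4 rate.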

Cytochrome P450 2C8 = target: T1, Cytochrome P450 2C8 (Homo sapiens, UniProt P10632); assay: Drug level assessed as human recombinant CYP2C8-mediated oxidative metabolism treated with 1 uM 17-DMAG relative to CYP3A4; assay type: ADME; details: recombinant enzyme; summary of the method: as §2
T1 sequence (P10632 whole entry): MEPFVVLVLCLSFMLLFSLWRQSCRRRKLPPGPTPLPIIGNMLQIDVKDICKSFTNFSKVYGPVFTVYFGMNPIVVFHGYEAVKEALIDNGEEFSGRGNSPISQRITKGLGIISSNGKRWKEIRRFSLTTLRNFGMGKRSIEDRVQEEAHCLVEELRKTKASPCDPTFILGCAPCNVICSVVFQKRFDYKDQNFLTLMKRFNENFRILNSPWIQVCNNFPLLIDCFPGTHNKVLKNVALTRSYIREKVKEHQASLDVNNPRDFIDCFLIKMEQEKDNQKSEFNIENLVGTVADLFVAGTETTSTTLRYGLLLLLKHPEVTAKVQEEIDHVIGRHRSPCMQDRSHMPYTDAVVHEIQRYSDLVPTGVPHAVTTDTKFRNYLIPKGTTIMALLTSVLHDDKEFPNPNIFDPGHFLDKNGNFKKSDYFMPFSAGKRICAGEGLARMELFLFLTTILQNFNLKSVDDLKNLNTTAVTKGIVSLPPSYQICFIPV

Cytochrome P450 2D6 = Cytochrome P450 2D6 (Homo sapiens, UniProt P10635); assay: Drug level assessed as human recombinant CYP2D6-mediated oxidative metabolism treated with 1 uM 17-DMAG relative to CYP3A4; assay type: ADME; details: recombinant enzyme; summary of the method: as §2
Cytochrome P450 2A6 = target: T2, Cytochrome P450 2A6 (Homo sapiens, UniProt P11509); assay: Drug level assessed as human recombinant CYP2A6-mediated oxidative metabolism treated with 1 uM 17-DMAG relative to CYP3A4; assay type: ADME; details: recombinant enzyme; summary of the method: as §2
T2 sequence (P11509 whole entry): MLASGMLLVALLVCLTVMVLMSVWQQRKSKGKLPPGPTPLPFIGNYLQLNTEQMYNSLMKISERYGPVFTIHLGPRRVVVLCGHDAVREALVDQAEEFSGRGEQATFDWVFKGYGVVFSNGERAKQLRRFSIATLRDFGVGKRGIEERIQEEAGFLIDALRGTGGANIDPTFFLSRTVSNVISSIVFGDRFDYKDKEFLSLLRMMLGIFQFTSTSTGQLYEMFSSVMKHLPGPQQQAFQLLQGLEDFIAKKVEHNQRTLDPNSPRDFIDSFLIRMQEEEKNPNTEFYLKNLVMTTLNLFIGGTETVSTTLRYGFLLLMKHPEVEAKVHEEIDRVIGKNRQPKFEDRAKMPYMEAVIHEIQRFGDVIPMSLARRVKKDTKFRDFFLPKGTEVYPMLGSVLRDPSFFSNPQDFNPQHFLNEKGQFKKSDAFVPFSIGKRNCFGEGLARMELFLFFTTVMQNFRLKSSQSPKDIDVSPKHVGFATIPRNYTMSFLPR

Cytochrome P450 2C19 = Cytochrome P450 2C19 (Homo sapiens, UniProt P33261); assay: Drug level assessed as human recombinant CYP2C19-mediated oxidative metabolism treated with 1 uM 17-DMAG relative to CYP3A4; assay type: ADME; details: recombinant enzyme; summary of the method: as §2
Cytochrome P450 1A2 = target: T3, Cytochrome P450 1A2 (Homo sapiens, UniProt P05177); assay: Drug level assessed as human recombinant CYP1A2-mediated oxidative metabolism treated with 1 uM 17-DMAG relative to CYP3A4; assay type: ADME; details: recombinant enzyme; summary of the method: as §2
T3 sequence (P05177 whole entry): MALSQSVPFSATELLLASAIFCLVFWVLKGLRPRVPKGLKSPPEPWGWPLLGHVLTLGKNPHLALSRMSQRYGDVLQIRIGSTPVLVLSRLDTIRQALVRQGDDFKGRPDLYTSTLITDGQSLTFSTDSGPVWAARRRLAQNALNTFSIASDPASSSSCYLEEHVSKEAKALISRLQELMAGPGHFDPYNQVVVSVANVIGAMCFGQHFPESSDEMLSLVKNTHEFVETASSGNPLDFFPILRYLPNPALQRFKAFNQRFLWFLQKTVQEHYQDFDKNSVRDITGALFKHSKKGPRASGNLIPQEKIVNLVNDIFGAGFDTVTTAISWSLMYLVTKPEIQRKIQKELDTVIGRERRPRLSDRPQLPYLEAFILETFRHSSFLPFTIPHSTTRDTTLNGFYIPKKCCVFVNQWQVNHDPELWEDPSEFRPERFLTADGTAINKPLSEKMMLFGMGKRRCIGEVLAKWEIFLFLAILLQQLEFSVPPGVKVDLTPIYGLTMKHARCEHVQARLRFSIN

Liver microsome [9] = assay: Drug metabolism in human liver microsomes assessed as (4E,6Z,8S,9S,10E,12S,13R,14S,16R)-19-(2-(dimethylamino)ethylamino)-13,14-dihydroxy-8-methoxy-4,10,12,16-tetramethyl-3,20,22-trioxo-2-azabicyclo[16.3.1]docosa-1(21),4,6,10,18-pentaen-9-yl carbamate formation at 37 degC in presence of reduced GSH by liquid chromatography-tandem mass spectrometry; assay type: ADME; details: read-out: Km(app)
Liver microsome [10] = assay: Drug metabolism in human liver microsomes assessed as (4E,6Z,8S,9S,10E,12S,13R,14S,16R)-19-(2-(dimethylamino)ethylamino)-8,13-dihydroxy-14-methoxy-4,10,12,16-tetramethyl-3,20,22-trioxo-2-azabicyclo[16.3.1]docosa-1(21),4,6,10,18-pentaen-9-yl carbamate formation at 1 uM 17-DMAG by liquid chromatography-tandem mass spectrometry in presence of 1 uM ketoconazole CYP3A inhibitor; assay type: ADME
Cytochrome P450 3A5 = Cytochrome P450 3A5 (Homo sapiens, UniProt P20815); assay: Drug metabolism assessed as human recombinant CYP3A5-mediated (4E,6Z,8S,9S,10E,12S,13R,14S,16R)-19-(2-(dimethylamino)ethylamino)-13-hydroxy-8,14-dimethoxy-4,10,12,16-tetramethyl-3,20,22-trioxo-2-azabicyclo[16.3.1]docosa-1(21),4,6,10,18-pentaen-9-yl carbamate formation at 1 uM relative to CYP3A4; assay type: ADME; details: recombinant enzyme
Cytochrome P450 2B6 = target: T4, Cytochrome P450 2B6 (Homo sapiens, UniProt P20813); assay: Drug metabolism assessed as human recombinant CYP2B6-mediated oxidative metabolism at 1 uM by liquid chromatography-tandem mass spectrometry; assay type: ADME; details: recombinant enzyme
T4 sequence (P20813 whole entry): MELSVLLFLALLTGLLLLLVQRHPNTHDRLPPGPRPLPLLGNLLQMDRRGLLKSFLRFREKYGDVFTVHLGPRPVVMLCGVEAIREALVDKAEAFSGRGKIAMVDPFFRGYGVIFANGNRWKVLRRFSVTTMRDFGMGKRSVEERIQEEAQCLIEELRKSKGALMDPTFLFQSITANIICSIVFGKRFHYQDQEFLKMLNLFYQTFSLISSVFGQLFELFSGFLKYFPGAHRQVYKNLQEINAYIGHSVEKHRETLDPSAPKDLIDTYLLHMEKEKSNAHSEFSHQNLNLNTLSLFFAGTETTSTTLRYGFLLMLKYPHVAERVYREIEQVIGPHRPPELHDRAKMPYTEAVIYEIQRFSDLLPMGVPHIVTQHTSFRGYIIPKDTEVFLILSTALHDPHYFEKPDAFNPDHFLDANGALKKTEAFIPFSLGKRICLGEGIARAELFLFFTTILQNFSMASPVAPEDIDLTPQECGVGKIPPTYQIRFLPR

Cytochrome P450 2C9 = Cytochrome P450 2C9 (Homo sapiens, UniProt P11712); assay: Drug metabolism assessed as human recombinant CYP2C9-mediated oxidative metabolism at 1 uM by liquid chromatography-tandem mass spectrometry; assay type: ADME; details: recombinant enzyme
Cytochrome P450 2E1 = Cytochrome P450 2E1 (Homo sapiens, UniProt P05181); assay: Drug metabolism assessed as human recombinant CYP2E1-mediated oxidative metabolism at 1 uM by liquid chromatography-tandem mass spectrometry; assay type: ADME; details: recombinant enzyme
Liver microsome [11] = assay: Metabolic stability in human liver microsomes at 5 uM by liquid chromatography-tandem mass spectrometry; assay type: ADME
Summary of the method: (§3)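 Pooled human liver microsomes (1 mg/ml) were incubated at 37°C with substrate (5 µM final), 1 mM β-NADPH and 3.3 mM MgCl2 in 0.1 M phosphate buffer, with or without 5 mM reduced GSH. Aliquots were taken from 1 to 120 min and quenched in ice-cold acetonitrile containing internal standard. LC-MS/MS peak-area ratios to internal standard were normalised to the 1-min sample.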

[12] = Terminal half life in human; assay type: ADME, organism-based; details: in vivo, read-out: beta t1/2 (converted)
[13] = Total clearance in human; assay type: ADME, organism-based; details: in vivo
[14] = Drug metabolism in human liver microsomes assessed as stability after 2 hrs relative to control by liquid chromatography-tandem mass spectrometry; assay type: ADME; details: read-out: Stability; summary of the method: as §3
Liver microsome [15] = assay: Drug metabolism in human liver microsomes assessed as (4E,6Z,8S,9S,10E,12S,13R,14S,16R)-19-(2-(dimethylamino)ethylamino)-13-hydroxy-10-(hydroxymethyl)-8,14-dimethoxy-4,12,16-trimethyl-3,20,22-trioxo-2-azabicyclo[16.3.1]docosa-1(21),4,6,10,18-pentaen-9-yl carbamate formation at 37 degC in presence of reduced GSH by liquid chromatography-tandem mass spectrometry; assay type: ADME; details: read-out: Km(app)

Cytochrome P450 3A4, sequence (P08684 whole entry): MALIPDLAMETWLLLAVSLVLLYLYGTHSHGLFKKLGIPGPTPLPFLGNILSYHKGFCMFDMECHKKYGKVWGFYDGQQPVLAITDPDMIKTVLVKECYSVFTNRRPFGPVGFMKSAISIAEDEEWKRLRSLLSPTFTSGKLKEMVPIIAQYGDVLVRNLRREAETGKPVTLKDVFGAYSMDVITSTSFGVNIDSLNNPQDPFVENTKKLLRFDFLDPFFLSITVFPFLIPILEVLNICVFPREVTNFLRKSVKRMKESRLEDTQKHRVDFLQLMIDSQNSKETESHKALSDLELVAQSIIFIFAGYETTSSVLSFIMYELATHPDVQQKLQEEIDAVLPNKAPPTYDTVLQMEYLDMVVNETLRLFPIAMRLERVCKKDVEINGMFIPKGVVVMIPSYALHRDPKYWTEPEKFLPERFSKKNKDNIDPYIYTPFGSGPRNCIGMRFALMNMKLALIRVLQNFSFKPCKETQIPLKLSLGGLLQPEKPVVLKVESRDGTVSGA
Cytochrome P450 2D6, sequence (P10635 whole entry): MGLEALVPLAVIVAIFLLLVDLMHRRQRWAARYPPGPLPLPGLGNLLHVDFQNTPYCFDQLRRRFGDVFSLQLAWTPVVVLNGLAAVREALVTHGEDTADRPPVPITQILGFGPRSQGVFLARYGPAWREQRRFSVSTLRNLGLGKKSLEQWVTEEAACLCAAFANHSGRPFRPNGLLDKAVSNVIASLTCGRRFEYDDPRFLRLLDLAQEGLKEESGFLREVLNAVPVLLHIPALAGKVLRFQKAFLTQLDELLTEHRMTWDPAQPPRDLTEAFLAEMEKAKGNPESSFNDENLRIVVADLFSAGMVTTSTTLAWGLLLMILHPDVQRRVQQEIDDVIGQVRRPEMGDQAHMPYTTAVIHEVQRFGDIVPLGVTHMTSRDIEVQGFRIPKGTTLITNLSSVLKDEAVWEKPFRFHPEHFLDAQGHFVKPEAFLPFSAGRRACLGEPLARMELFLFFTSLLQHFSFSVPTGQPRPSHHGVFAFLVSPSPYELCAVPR
Cytochrome P450 2C9, sequence (P11712 whole entry): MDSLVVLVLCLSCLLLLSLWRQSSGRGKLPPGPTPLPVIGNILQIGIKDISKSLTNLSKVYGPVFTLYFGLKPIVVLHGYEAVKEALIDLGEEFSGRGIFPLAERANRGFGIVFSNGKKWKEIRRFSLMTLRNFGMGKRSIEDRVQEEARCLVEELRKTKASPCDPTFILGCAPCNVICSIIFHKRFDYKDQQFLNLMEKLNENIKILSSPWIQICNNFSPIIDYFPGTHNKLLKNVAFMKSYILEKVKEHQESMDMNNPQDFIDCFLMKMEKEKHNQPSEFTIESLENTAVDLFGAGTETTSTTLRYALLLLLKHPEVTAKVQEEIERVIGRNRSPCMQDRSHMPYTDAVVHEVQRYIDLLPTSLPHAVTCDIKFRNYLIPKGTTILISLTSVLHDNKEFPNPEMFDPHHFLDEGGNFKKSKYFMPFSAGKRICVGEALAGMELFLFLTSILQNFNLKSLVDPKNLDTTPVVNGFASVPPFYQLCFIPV
Cytochrome P450 2E1, sequence (P05181 whole entry): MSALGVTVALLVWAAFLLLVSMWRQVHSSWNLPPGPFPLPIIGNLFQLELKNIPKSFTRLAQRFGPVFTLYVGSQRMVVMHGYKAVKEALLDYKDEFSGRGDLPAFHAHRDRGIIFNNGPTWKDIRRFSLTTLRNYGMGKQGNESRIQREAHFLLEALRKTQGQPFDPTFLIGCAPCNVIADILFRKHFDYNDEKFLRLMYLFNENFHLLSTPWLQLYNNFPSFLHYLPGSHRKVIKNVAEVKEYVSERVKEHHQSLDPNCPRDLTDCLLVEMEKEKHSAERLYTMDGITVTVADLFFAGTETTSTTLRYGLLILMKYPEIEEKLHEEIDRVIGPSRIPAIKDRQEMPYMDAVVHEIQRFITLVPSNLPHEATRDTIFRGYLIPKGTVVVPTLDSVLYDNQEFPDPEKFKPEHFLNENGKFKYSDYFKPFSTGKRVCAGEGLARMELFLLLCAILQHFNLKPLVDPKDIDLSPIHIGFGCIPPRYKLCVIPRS
Cytochrome P450 3A5, sequence (P20815 whole entry): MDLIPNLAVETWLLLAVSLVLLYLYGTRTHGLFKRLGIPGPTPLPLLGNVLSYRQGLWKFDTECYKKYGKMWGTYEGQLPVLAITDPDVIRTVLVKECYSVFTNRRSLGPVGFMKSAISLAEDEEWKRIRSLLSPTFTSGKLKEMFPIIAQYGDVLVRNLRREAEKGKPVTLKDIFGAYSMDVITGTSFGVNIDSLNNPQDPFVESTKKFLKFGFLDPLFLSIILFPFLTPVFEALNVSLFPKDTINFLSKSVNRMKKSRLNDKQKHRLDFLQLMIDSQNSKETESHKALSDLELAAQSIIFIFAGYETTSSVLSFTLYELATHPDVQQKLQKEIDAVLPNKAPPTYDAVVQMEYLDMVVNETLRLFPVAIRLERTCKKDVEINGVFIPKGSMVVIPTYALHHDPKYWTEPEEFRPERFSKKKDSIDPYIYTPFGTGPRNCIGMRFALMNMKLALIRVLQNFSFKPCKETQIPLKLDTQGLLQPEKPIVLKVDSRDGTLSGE
Cytochrome P450 2C19, sequence (P33261 whole entry): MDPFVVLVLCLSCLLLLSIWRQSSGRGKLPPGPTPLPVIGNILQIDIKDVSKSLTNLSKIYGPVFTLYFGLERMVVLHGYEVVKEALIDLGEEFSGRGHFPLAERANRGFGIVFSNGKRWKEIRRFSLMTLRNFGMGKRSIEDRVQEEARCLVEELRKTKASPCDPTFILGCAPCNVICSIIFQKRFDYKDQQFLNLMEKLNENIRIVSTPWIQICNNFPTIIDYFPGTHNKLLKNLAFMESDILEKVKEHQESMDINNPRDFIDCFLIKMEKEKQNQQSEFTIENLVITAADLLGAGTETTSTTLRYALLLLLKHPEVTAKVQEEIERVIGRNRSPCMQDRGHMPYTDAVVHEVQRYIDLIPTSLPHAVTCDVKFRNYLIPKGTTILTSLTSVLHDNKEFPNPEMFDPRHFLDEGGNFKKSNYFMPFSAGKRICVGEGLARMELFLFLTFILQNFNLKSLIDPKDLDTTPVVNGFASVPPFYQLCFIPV

## CO[C@H]1/C=C\C=C(/C)C(=O)NC2=CC(=O)C(NC(O)CN(C)C)=C(C[C@@H](CO)C[C@H](OC)[C@H](O)[C@@H](CO)/C=C(\C)[C@@H]1OC(N)=O)C2=O (stereo not given in full)
Liver microsome [1]
  Retention_time: 6.8 min
Liver microsome [2]
  Drug metabolism: metabolite_detected
Liver microsome [3]
  Drug metabolism: metabolite_detected
Liver microsome [4]
  Drug metabolism: metabolite_detected
Liver microsome [5]
  Drug metabolism: metabolite_detected
Liver microsome [6]
  Drug metabolism: metabolite_detected
Liver microsome [7]
  Drug metabolism: metabolite_detected
Liver microsome [8]
  Drug metabolism: metabolite_detected
Cytochrome P450 3A4
  Drug metabolism: metabolite_detected
Cytochrome P450 2C8
  Drug metabolism: metabolite_detected
Cytochrome P450 2D6
  Drug metabolism: metabolite_detected
Cytochrome P450 2A6
  Drug metabolism: metabolite_detected
Cytochrome P450 2C19
  Drug metabolism: metabolite_detected
Cytochrome P450 1A2
  Drug metabolism: metabolite_detected

## CO[C@H]1/C=C\C=C(/C)C(=O)NC2=CC(=O)C(NCCN(C)C)=C(C[C@@H](C)C[C@H](OC)[C@H](O)[C@@H](C)/C=C(\C)[C@@H]1OC(N)=O)C2=O (stereo in doubt) [ALVESPIMYCIN]
Liver microsome [9]
  Km: 7.83 µM
Liver microsome [10]
  Drug metabolism: metabolite_not_detected
Cytochrome P450 3A5
  Drug metabolism: metabolite_not_detected
Cytochrome P450 2B6
  Drug metabolism: metabolite_not_detected
Cytochrome P450 2C9
  Drug metabolism: metabolite_not_detected
Cytochrome P450 2E1
  Drug metabolism: metabolite_not_detected
Liver microsome [11]
  Stability: Stable
[12]
  half-life: 960 min
[13]
  clearance: 123 mL/min
[14]
  remaining at 2 h: 24%
Liver microsome [15]
  Km: 6.61 µM
